Bioassay records deposited in PubChem BioAssay by several laboratories.
Sampled rows, rich in hits. Any-hit rate of the full collection: about 2.1%.
Cardio protect – cardioprotection against H2O2-induced cell death, primary screen, uHTS, H9c2 cells, ATPLite luminescence | protection from H2O2 cell death, % at 20 µM | AID 588492, 2011 | actives 0.63% (n = 360,000) | H9c2 cardiomyocytes, H2O2 injury protection, 2 h;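 active = compounds giving at least 50% protection of heart cells from peroxide-induced death in the single-dose screen, raw or plate-pattern-corrected value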
CRFBP-R2 block – antagonists of CRF-BP/CRF-R2 complex, primary screen, cell-based, HEK293, calcium dye fluorescence, uHTS. CRF-induced calcium fluorescence. inhibition, % at 11.8 µM. AID 588475, 2011. actives 0.59% (n = 350,000);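 active = inhibition of the ligand-induced calcium signal above about 50% at the single tested concentration, limit read from the data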
UCH37 DUB inh – inhibitors of human UCH37 deubiquitinase, primary screen, biochemical, Ub-AMC cleavage, fluorescence | purified proteasome/UCH37 | AID 588478, 2011 | inhibition, % (test concentration not listed) | actives 0.33% (n = 330,000);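 active = mean inhibition over replicate wells above about 20%, limit read from the data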
Target sequence (Q9Y5K5 whole entry, looked up): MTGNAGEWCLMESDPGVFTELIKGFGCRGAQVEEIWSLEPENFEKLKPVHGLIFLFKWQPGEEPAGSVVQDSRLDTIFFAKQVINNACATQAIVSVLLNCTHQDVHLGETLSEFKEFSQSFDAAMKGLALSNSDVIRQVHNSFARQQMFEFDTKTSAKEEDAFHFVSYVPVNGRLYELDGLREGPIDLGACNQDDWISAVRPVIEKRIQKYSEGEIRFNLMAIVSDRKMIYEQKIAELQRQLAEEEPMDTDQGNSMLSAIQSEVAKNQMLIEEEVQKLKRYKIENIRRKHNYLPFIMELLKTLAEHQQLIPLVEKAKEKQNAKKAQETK
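system = Proteasome-associated human UCH37 deubiquitinase | amount = 0.15 nM proteasome as dispensed | medium = pH 7.4 Tris-HCl (50 mM) with ovalbumin, ATP-MgCl2, DTT | incubation = 30 min preincubation with enzyme, 25 min cleavage at room temperature | detection = AMC fluorescence 355/460 nm | read-out basis = percent inhibition | controls = no-proteasome and no-compound wells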
CRFBP-R2 agonist – agonists of CRF-BP/CRF-R2 complex, primary screen, cell-based, HEK293, calcium dye fluorescence, uHTS; actives 0.46% (n = 350,000); calcium dye fluorescence (FLIPR); percent of saturating CRF peptide response; AID 588473, 2011; CRF-binding protein / CRF receptor 2 complex (human); activation, % at 13.2 µM;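 active = activation of at least 50%, plus an integration ratio under a set limit after plate pattern correction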
iPSC survival up – enhancers of single-cell hiPSC survival, primary screen, ATPlite luminescence; 100% = ROCK inhibitor wells, 0% = DMSO; AID 602274, 2012; actives 0.044% (n = 360,000); survival enhancement, % at 20 µM; in the data active = survival enhancement above about 18%;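 note: cells exposed to compounds for 16 hours before the ATP read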
MIN6 prolif – inducers of MIN6 beta-cell proliferation, primary screen, ATP luminescence, uHTS | MIN6 cells proliferation, ATPlite luminescence, 48 h; cells starved in 0.2% serum; 100% = growth in 10% serum | actives 0.29% (n = 330,000) | proliferation, % at 10 µM;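 active = compounds whose signal lies at least 3.5 SD above the mean of all wells on their plate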
A number is an active result.

`Cc1nc(-c2ccccc2)cc(=O)[nH]1` gave Cardio protect inactive, CRFBP-R2 block inactive, UCH37 DUB inh inactive, CRFBP-R2 agonist inactive, iPSC survival up inactive and MIN6 prolif inactive.
Cc1cccc(C(=O)NC(C(=O)Nc2nc(-c3ccccn3)cs2)C(C)C)c1 (stereo unspecified) was read as Cardio protect 66, CRFBP-R2 block inactive, UCH37 DUB inh inactive, CRFBP-R2 agonist inactive, iPSC survival up inactive and MIN6 prolif inactive.
For COc1cccc(N2CCN(S(=O)(=O)c3c(C)[nH]c(C)c3C(=O)N3CCCC3)CC2)c1 the results were Cardio protect inactive, CRFBP-R2 block 120, UCH37 DUB inh inactive, CRFBP-R2 agonist inactive, iPSC survival up inactive and MIN6 prolif inactive.
`C/C(=N/NC(=O)c1cccs1)c1cccc(NC(=O)C2CC2)c1` gave Cardio protect 58, CRFBP-R2 block inactive, CRFBP-R2 agonist inactive, iPSC survival up inactive and MIN6 prolif inactive.
COc1ccc(C=NN2CCN(c3ccccc3OC)CC2)cc1Br was read as UCH37 DUB inh inactive.
COc1cccc2c1C(=O)c1c(O)c3c(c(O)c1C2=O)CC(O)(C(=O)CO)CC3OC1CC(N(C)C)C(O)C(C)O1 (stereo unspecified) was read as Cardio protect inactive, CRFBP-R2 block inactive, CRFBP-R2 agonist 91 and iPSC survival up inactive.
COc1ccc(S(N)(=O)=O)cc1C(=O)OCC(=O)N1c2ccccc2NC(=O)C1(C)C was read as Cardio protect inactive, CRFBP-R2 block inactive, UCH37 DUB inh inactive, CRFBP-R2 agonist inactive, iPSC survival up inactive and MIN6 prolif inactive.
Screening O=C(O)CCCN1C(=O)/C(=C/C=C/c2ccco2)SC1=S returned Cardio protect inactive, CRFBP-R2 block inactive, UCH37 DUB inh 20, CRFBP-R2 agonist inactive, iPSC survival up inactive and MIN6 prolif inactive.
`ON=C1CCSc2ccc(F)cc21` gave UCH37 DUB inh inactive.
`N=C1/C(=C/c2coc3ccccc3c2=O)C(=O)N=C2SC(c3ccco3)=NN12` gave Cardio protect inactive, CRFBP-R2 block inactive, UCH37 DUB inh inactive, CRFBP-R2 agonist 168, iPSC survival up inactive and MIN6 prolif inactive.
For N#C/C(=C\c1ccccc1[N+](=O)[O-])C(=O)NC1CCCCC1 the results were Cardio protect inactive, CRFBP-R2 block inactive, UCH37 DUB inh inactive, CRFBP-R2 agonist 100, iPSC survival up inactive and MIN6 prolif inactive.
For O=C(NN=Cc1sc(N2CCOCC2)nc1-c1ccccc1)c1cccc(S(=O)(=O)N2CCOCC2)c1 the results were UCH37 DUB inh inactive.
For COc1cc(/C=N/NC(=O)NC23CC4CC(CC(C4)C2)C3)ccc1OCC(N)=O the results were Cardio protect 62, CRFBP-R2 block inactive, CRFBP-R2 agonist inactive, iPSC survival up inactive and MIN6 prolif inactive.
Oc1ccccc1C=NCCN1CCN(CCN=Cc2ccccc2O)C1c1ccccc1O (stereo unspecified) was read as Cardio protect inactive, CRFBP-R2 block 66, UCH37 DUB inh inactive, CRFBP-R2 agonist inactive and iPSC survival up inactive.
Screening COc1ccc2[nH]c(=O)c(CNC3CCCCC3)cc2c1 returned Cardio protect 57, CRFBP-R2 block inactive, UCH37 DUB inh inactive, CRFBP-R2 agonist inactive, iPSC survival up inactive and MIN6 prolif inactive.
Screening Cc1cc(C)nc(N=C(NC(=O)Nc2cccc(Cl)c2)Nc2ccccc2)n1 returned UCH37 DUB inh inactive.
For Cc1ccc2[nH]c(C)c(/C=C/c3cc[n+](C)cc3)c2c1 the results were Cardio protect inactive, CRFBP-R2 block inactive, UCH37 DUB inh 21.7, CRFBP-R2 agonist inactive, iPSC survival up inactive and MIN6 prolif inactive.
For Clc1ccccc1CN1CCN(N=C/C=C/c2ccco2)CC1 the results were UCH37 DUB inh inactive.
Screening COCCNC(=O)C(c1ccc(F)cc1)N(Cc1ccccc1)C(=O)CCC(=O)Nc1ccccn1 (stereo unspecified) returned Cardio protect inactive, CRFBP-R2 block inactive, UCH37 DUB inh inactive, CRFBP-R2 agonist inactive, iPSC survival up inactive and MIN6 prolif inactive.
`O=C(O)c1cnc(-c2ccccc2)nc1Sc1cccc(Cl)c1` gave Cardio protect inactive, CRFBP-R2 block inactive, UCH37 DUB inh inactive, CRFBP-R2 agonist inactive, iPSC survival up inactive and MIN6 prolif inactive.
Screening Cc1cccc(C(C)C)c1NC(=O)C(C)OC(=O)Cc1n[nH]c(=O)c2ccccc12 (stereo unspecified) returned Cardio protect 71, CRFBP-R2 block inactive, UCH37 DUB inh inactive, CRFBP-R2 agonist inactive, iPSC survival up inactive and MIN6 prolif inactive.
Screening CC(C)(C)NC(=O)c1cccc(NC(=O)c2ccco2)c1 returned Cardio protect inactive, CRFBP-R2 block inactive, UCH37 DUB inh inactive, CRFBP-R2 agonist inactive, iPSC survival up inactive and MIN6 prolif inactive.
COc1ccc(OC)c(C(O)=CC(=O)C(=O)Nc2cc(C)cc(C)c2)c1 was read as UCH37 DUB inh inactive.
`COc1ccc(NS(=O)(=O)c2ccc3ccccc3c2)c2ncccc12` gave Cardio protect 59, CRFBP-R2 block inactive, CRFBP-R2 agonist inactive, iPSC survival up inactive and MIN6 prolif inactive.
`O=C(O)CC(C(=O)O)N1C(=O)/C(=C/C=C/c2ccco2)SC1=S` (stereo unspecified) gave Cardio protect inactive, CRFBP-R2 block inactive, UCH37 DUB inh 21, CRFBP-R2 agonist inactive, iPSC survival up inactive and MIN6 prolif inactive.
`CC(C(=O)NN=Cc1ccc(N(C)C)c(Br)c1)N(c1ccccc1)S(C)(=O)=O` (stereo unspecified) gave UCH37 DUB inh inactive.
Screening Cc1cccc(C=NNc2ccc3ccccc3n2)c1 returned UCH37 DUB inh inactive.
Screening Cc1cc(N2CCCC2)ccc1/C=C1\NC(=S)N(C)C1=O returned Cardio protect inactive, CRFBP-R2 block inactive, UCH37 DUB inh inactive, CRFBP-R2 agonist 169, iPSC survival up inactive and MIN6 prolif inactive.
For COc1ccc(OC)c(NC(=O)CSc2ncnc3c2cnn3-c2ccccc2Cl)c1 the results were Cardio protect inactive, CRFBP-R2 block 55.8, UCH37 DUB inh inactive, CRFBP-R2 agonist inactive, iPSC survival up inactive and MIN6 prolif inactive.
For CN1Cc2c(N3CCOCC3)nc(SCc3ccccc3)c(C#N)c2CC1(C)C the results were Cardio protect inactive, CRFBP-R2 block inactive, UCH37 DUB inh inactive, CRFBP-R2 agonist 64, iPSC survival up inactive and MIN6 prolif inactive.
O=C(NC1CC1)C1=C[C@@H](C2CC2)C[C@@H](OCCCCO)O1 was read as Cardio protect inactive, CRFBP-R2 block inactive, UCH37 DUB inh 23, CRFBP-R2 agonist inactive, iPSC survival up inactive and MIN6 prolif inactive.
Screening O=S(=O)(Nc1ccc(Cl)cn1)c1ccc(Cl)cc1 returned Cardio protect inactive, CRFBP-R2 block inactive, UCH37 DUB inh inactive, CRFBP-R2 agonist inactive, iPSC survival up inactive and MIN6 prolif inactive.
